In one data set the test system is Candida tropicalis. As to the kind of experiment: Antifungal activity against Candida tropicalis 98-234 infected in neutropenic ICR/Swiss mouse candidiasis model assessed as dose required to maintain […] of 3.81 +/- 0.33 log10CFU per kidney administered intraperitoneally every 24 hrs up to 4 days measured per 24 hrs. Type of data set: functional.
For data set [1], the system named is Nakaseomyces glabratus. As to the kind of experiment: Antifungal activity against Candida glabrata 513 infected in neutropenic ICR/Swiss mouse candidiasis model assessed as dose required to maintain […] burden of 1.83 +/- 0.54 log10CFU per kidney administered intraperitoneally every 24 hrs up to 4 days measured per 24 hrs. Type of data set: functional.
Data set [2] concerns Nakaseomyces glabratus. Nature of the data set: Antifungal activity against Candida glabrata 33609 infected in neutropenic ICR/Swiss mouse candidiasis model assessed as dose required to maintain […] of 1.83 +/- 0.54 log10CFU per kidney administered intraperitoneally every 24 hrs up to 4 days measured per 24 hrs. The data set is classed as functional.
Data set [3] has as its system Nakaseomyces glabratus. As to the kind of experiment: Antifungal activity against Candida glabrata 5376 infected in neutropenic ICR/Swiss mouse candidiasis model assessed as suppression of fungal regrowth at 5 mg/kg, ip administered 2 hrs postinfection as single dose by time-kill assay. The data set is classed as functional, organism-based. On the set-up: dose 5 mg/kg. A digest of the protocol: (§1)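 Neutropenic mice were infected i.v. and 2 h later given a single i.p. dose (1.25, 5 or 20 mg/kg). Groups of three treated and three control mice were killed at intervals over 96 h, and kidney CFU were counted on SDA (limit 100 CFU/ml). The post-antifungal effect is t − c: the time for a 1 log10 CFU/kidney increase once serum levels fall below the MIC in treated mice, minus the same time in controls.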

Data set [4] deals with Nakaseomyces glabratus. As to the kind of experiment: Antifungal activity against Candida glabrata 5376 infected in neutropenic ICR/Swiss mouse candidiasis model assessed as prolongation of fungal growth suppression at 20 mg/kg, ip administered 2 hrs postinfection as single dose by time-kill assay. The data set is classed as functional. The following applies: route intraperitoneal. A digest of the protocol:
as §1

Data set [5] concerns Nakaseomyces glabratus. As to the kind of experiment: Antifungal activity against Candida glabrata 5376 infected in neutropenic ICR/Swiss mouse candidiasis model assessed as prolongation of fungal growth suppression at 5 mg/kg, ip administered 2 hrs postinfection as single dose by time-kill assay. Type of data set: functional. To be noted: route intraperitoneal. A digest of the protocol:
as §1

The subject of data set [6] is Candida albicans. As to the kind of experiment: Antifungal activity against Candida albicans K-1 infected in neutropenic ICR/Swiss mouse candidiasis model assessed as dose required for 1-log10 reduction in […] per kidney administered intraperitoneally every 16 hrs up to 4 days measured per 96 hrs. Type of data set: functional. In outline: (§2)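 Neutropenic mice were infected iv with C. albicans K-1 2 h before therapy. Total doses of 1.25, 5, 20, 80 and 320 mg/kg/96 h were split into 1, 2, 4 or 6 ip doses (q96h, q48h, q24h, q16h), three mice per regimen. Effect is the log10 CFU/kidney relative to untreated controls at 96 h. Static and 1-log doses were taken from a Hill model fit.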

The test system of data set [7] is Nakaseomyces glabratus. As to the kind of experiment: Antifungal activity against Candida glabrata 32930 infected in neutropenic ICR/Swiss mouse candidiasis model assessed as dose required for 1-log10 reduction in […] per kidney administered intraperitoneally every 24 hrs up to 4 days measured per 24 hrs. Type of data set: functional. In outline: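 Neutropenic mice (cyclophosphamide sc on days −4, −1 and +2) were infected iv 2 h before therapy. Five total doses from 0.078 to 20 mg/kg/24 h were given ip q24h for 4 days, three mice per regimen. Kidney CFU were measured at the end of therapy. Static and 1-log-kill doses were derived from a Hill sigmoid dose-effect fit.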

Data set [8] relates to Candida albicans. Nature of the data set: Antifungal activity against Candida albicans K-1 infected in neutropenic ICR/Swiss mouse candidiasis model assessed as […] burden per kidney administered intraperitoneally once every 96 hrs measured per 96 hrs. The data set is classed as functional. The following applies: K-1, Kidney, ip. A digest of the protocol: as §2
Data set [9] has as its system Candida albicans. Nature of the data set: Antifungal activity against Candida albicans 580 assessed as partial growth inhibition after 24 hrs by CLSI end point method. Type of data set: functional. To be noted: Candida albicans, 580, 24 h. A digest of the protocol:
(§3)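 CLSI M27-A2 broth dilution. Two end points read against the drug-free control well: partial inhibition (CLSI end point) and complete inhibition. Run in duplicate on four separate occasions; value is the mean. Drug stock in DMSO, diluted in 0.9% NaCl.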

In data set [10] the test system is Nakaseomyces glabratus. Nature of the data set: Antifungal activity against Candida glabrata 33609 assessed as partial growth inhibition after 24 hrs by CLSI end point method. The data set is classed as functional. The following applies: Nakaseomyces glabratus, 33609, 24 h. A digest of the protocol:
as §3

Data set [11] concerns Nakaseomyces glabratus. Nature of the data set: Antifungal activity against Candida glabrata 5376 assessed as partial growth inhibition after 24 hrs by CLSI end point method. The data set is classed as functional. To be noted: Nakaseomyces glabratus, 5376, 24 h. In outline: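 Two end points were read against the drug-free control well: partial growth inhibition (the CLSI end point) and complete inhibition. Run in duplicate on four separate occasions; the value is the mean. Drug stock was made in DMSO and diluted in 0.9% NaCl.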

Data set [12] concerns Candida albicans. As to the kind of experiment: Antifungal activity against Candida albicans 98-17 assessed as complete growth inhibition after 24 hrs by CLSI end point method. To be noted: 98-17, 24 h. Type of data set: functional. In outline:
as §3

In data set [13] the test system is Candida albicans. As to the kind of experiment: Antifungal activity against Candida albicans 98-210 infected in neutropenic ICR/Swiss mouse candidiasis model assessed as fungal count per kidney administered 2 hrs postinfection measured up to 48 hrs. Type of data set: functional. In outline: (§4)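 Untreated neutropenic mice infected via the tail vein (inoculum about 6.1 log10 CFU/ml, 0.1 ml). Growth is the rise in kidney CFU over 48 h. Kidneys were homogenised, serially diluted 1:10 and plated on SDA for 24 h at 35°C. Mean of three mice.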

For data set [14], the system named is Candida albicans. Nature of the data set: Antifungal activity against Candida albicans 580 infected in neutropenic ICR/Swiss mouse candidiasis model assessed as fungal count per kidney administered 2 hrs postinfection measured up to 48 hrs. The data set is classed as functional. In outline: as §4
Data set [15] concerns Nakaseomyces glabratus. Nature of the data set: Antifungal activity against Candida glabrata 5376 infected in neutropenic ICR/Swiss mouse candidiasis model assessed as fungal count per kidney administered 2 hrs postinfection measured up to 48 hrs. The data set is classed as functional. A digest of the protocol:
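Female ICR/Swiss mice (23–27 g) made neutropenic with cyclophosphamide s.c. (150 mg/kg day −4, 100 mg/kg day −1, 100 mg/kg day +2). Infected by tail vein with 0.1 ml inoculum (~6.1 log10 CFU/ml). Kidneys of untreated mice were homogenised and plated on SDA for 24 h at 35°C. Growth over 48 h is given as log10 CFU/kidney.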

The nature of data set [16]: Elimination half life in serum of neutropenic ICR/Swiss mouse candidiasis model at 20 mg/kg, ip by reverse-phase high-pressure liquid chromatography. The data set is classed as ADME, organism-based. The following applies: read-out: beta t1/2 (converted). Set-up: dose 20 mg/kg, route intraperitoneal. A digest of the protocol: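 Infected neutropenic ICR/Swiss mice given single ip doses (5, 20 or 80 mg/kg; 0.2 ml); serum from three isoflurane-anaesthetised mice at 1, 4, 8, 12, 24 and 48 h, stored at −80°C, assayed by reverse-phase HPLC with fluorescence detection, loratadine internal standard, linear 10–50,000 ng/ml. Noncompartmental analysis; half-life by nonlinear least squares.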

For data set [17], the system named is Candida albicans. As to the kind of experiment: Antifungal activity against Candida albicans K-1 infected in neutropenic ICR/Swiss mouse candidiasis model assessed as reduction of […] in kidney at 1.25 mg/kg, ip administered 2 hrs postinfection as single dose measured after 96 hrs post dosing by time-kill assay. Set-up: dose 1.25 mg/kg. Type of data set: functional, organism-based. A digest of the protocol: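 Neutropenic mice given a single ip dose (1.25, 5 or 20 mg/kg) 2 h after tail-vein infection. Kidneys from 3 mice per time point collected nine times over 96 h. Homogenates serially diluted 1:10 and plated on SDA, 24 h at 35°C. Detection limit 100 CFU/ml.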

The subject of data set [18] is Nakaseomyces glabratus. As to the kind of experiment: Antifungal activity against Candida glabrata 5376 infected in neutropenic ICR/Swiss mouse candidiasis model assessed as dose required to maintain […] of 3.71 +/- 0.21 log10CFU per kidney administered intraperitoneally every 24 hrs up to 4 days measured per 96 hrs.

SMILES strings stand for the structures. Values after ≈ are worked out from the molar mass of the structure shown. Active and inactive are the calls of the source. The calls are words filed in the database; no cut-off is given here. Starred links: 1 amine or outer side, 2 acyl side, 3 side chain; linkers in the order of their positions; H or OH if unused. Positions of bridges follow the written chain, without caps; N, C: chain ends. Non-standard residues stand in square brackets, D forms with d. Residues, ends and D or L forms follow the SMILES beside them. *: point of attachment. pTerphenylCO(4''-OnC5H11) = CCCCCOc1ccc(-c2ccc(-c3ccc(C(=O)*)cc3)cc2)cc1; Orn(4R-OH,5R-OH) = O=C([C@H](C[C@@H](O)[C@@H](O)N[*:3])N[*:1])[*:2]; hTyr(3S-OH,4S-OH) = N[C@H](C(=O)O)[C@H](O)[C@@H](O)c1ccc(O)cc1; Pro(3S-OH,4S-Me) = C[C@H]1CN[C@H](C(=O)O)[C@H]1O; Hyp = O=C(O)[C@@H]1C[C@@H](O)CN1

With `CCCCCOc1ccc(-c2ccc(-c3ccc(C(=O)N[C@H]4C[C@@H](O)[C@@H](O)NC(=O)[C@@H]5[C@@H](O)[C@@H](C)CN5C(=O)[C@H]([C@@H](C)O)NC(=O)[C@H]([C@H](O)[C@@H](O)c5ccc(O)cc5)NC(=O)[C@@H]5C[C@@H](O)CN5C(=O)[C@H]([C@@H](C)O)NC4=O)cc3)cc2)cc1` [ANIDULAFUNGIN] ({pTerphenylCO(4''-OnC5H11)}-[Orn(4R-OH,5R-OH)]T[Hyp][hTyr(3S-OH,4S-OH)]T[Pro(3S-OH,4S-Me)]; lactam 1-C), the Activity amounted to 3.81 mg/kg in the data set on Candida tropicalis; 2.45 mg/kg in the data set with Nakaseomyces glabratus [1]; 2 mg/kg in the data set on Nakaseomyces glabratus [2]; 67 h in the data set on Nakaseomyces glabratus [4]; 19 h in the data set on Nakaseomyces glabratus [5]; 38.3 mg/kg with Candida albicans [6]. Further, the results for the Activity with Nakaseomyces glabratus [7] and with Nakaseomyces glabratus [18] were 3.31 mg/kg and 17.6 mg/kg, respectively. Also, the outcome in the data set with Nakaseomyces glabratus [3] and in the data set on Candida albicans [17] was Active. Moreover, the ED50 – broadly, the dose that gives a 50% effect, or the effect in half of the subjects – in the data set on Candida albicans [8] was determined as 2.13 mg/kg. For the same molecule, the minimal inhibitory concentration (MIC) (usually the lowest concentration found to suppress growth) is 0.015 µg/mL (≈ 0.0132 µM) in the data set with Candida albicans [9], 0.03 µg/mL (≈ 0.0263 µM) with Nakaseomyces glabratus [10], 0.03 µg/mL (≈ 0.0263 µM) with Nakaseomyces glabratus [11] and 0.12 µg/mL (≈ 0.105 µM) in the data set with Candida albicans [12]. The log10cfu with Candida albicans [13] is given as 3.5; in the data set with Candida albicans [14], 3.4; with Nakaseomyces glabratus [15], 2.1. Also, the half-life in data set [16] was 14.7 h.

(Values after ChEMBL document CHEMBL1153564 (Antimicrob Agents Chemother, 2008).)
